Assay outcomes as filed in PubChem BioAssay.
WT yeast gro inh = growth inhibition of WT yeast, mitochondrial fusion screen | mitochondrial fusion phenotypic screen, WT strain | inhibition, % at 10 µM | actives 2.1% (n = 190,000) | AID 1362; in the data active = inhibition above about 58%; tested in S. cerevisiae
BB579 growth dn = reduces growth of yeast BB579 in restrictive medium | S. cerevisiae BB579 growth, OD615, 48 h | inhibition, % at 10 µM | actives 0.51% (n = 140,000);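 active = inhibition above a set limit, 3 SD over the mean compound inhibition, cut at about 44% in these data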
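Test system: Saccharomyces cerevisiae DeaD strain BB579, replicative lifespan model yeast | Buffer or medium: Restrictive CSMM-D medium | Doses: One dose, 10 µM compound with 0.25% DMSO | Incubation: 48 h exposure, 30 °C | Detection: Culture absorbance at 615 nm | Control set: Amphotericin B at 10 µg/mL as positive control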
Yeast life ext = yeast lifespan extension | S. cerevisiae growth with nicotinamide, OD615; deaD strain in restrictive glucose medium | inhibition of the nicotinamide effect, % at 10 µM | actives 0.68% (n = 130,000);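 active = inhibition above a set limit, placed 3 SD over the median of all compounds, cut at about 26% in these data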;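 also: 0% = nicotinamide-treated wells and 100% = cells grown without nicotinamide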
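System: DeaD-strain S. cerevisiae / Buffer or medium: CSMM-D, restrictive glucose (dextrose) synthetic minimal medium / Probe or stimulus: nicotinamide, 1.5 mM, co-present with compound / Compound: one concentration, 10 µM, DMSO 0.25% / Incubation: 48 h compound exposure at 30 °C, humidified / Technique: optical density (absorbance) at 615 nm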
RAM network inh = blocks the yeast RAM network; inhibition, % at 50 µM; actives 1.8% (n = 190,000); AID 868; S. cerevisiae dse1pr::URA3 reporter, 5-FOA growth OD615, 2 d; analog-sensitive cbk1-as2 kinase mutant strain;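 active = inhibition above a set limit, 3 SD over mean compound inhibition, cut at about 8.4% in these data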;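 also: 0% = DMSO-only wells with no growth and 100% = 10 µM 1-NA-PP1 full growth; inhibition rescues growth on 5-FOA so higher OD means more RAM inhibition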
KCC2 mod = modulates chloride dependent transport by human KCC2. Q9H2X9. KCC2 cells, thallium flux FluoZin-2 fluorescence. B-score of Tl+ flux slope (higher = more flux/activation; lower = inhibition) at 10 µM. actives 2.2% (n = 190,000). AID 1456;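 active = thallium flux slope and its plate-corrected score both differing from the plate sample mean at a set confidence after two filtering rounds, in either direction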;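 also: slope of fluorescence scaled to starting intensity during 10 to 20 s after thallium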
Target sequence (Q9H2X9 whole entry, looked up): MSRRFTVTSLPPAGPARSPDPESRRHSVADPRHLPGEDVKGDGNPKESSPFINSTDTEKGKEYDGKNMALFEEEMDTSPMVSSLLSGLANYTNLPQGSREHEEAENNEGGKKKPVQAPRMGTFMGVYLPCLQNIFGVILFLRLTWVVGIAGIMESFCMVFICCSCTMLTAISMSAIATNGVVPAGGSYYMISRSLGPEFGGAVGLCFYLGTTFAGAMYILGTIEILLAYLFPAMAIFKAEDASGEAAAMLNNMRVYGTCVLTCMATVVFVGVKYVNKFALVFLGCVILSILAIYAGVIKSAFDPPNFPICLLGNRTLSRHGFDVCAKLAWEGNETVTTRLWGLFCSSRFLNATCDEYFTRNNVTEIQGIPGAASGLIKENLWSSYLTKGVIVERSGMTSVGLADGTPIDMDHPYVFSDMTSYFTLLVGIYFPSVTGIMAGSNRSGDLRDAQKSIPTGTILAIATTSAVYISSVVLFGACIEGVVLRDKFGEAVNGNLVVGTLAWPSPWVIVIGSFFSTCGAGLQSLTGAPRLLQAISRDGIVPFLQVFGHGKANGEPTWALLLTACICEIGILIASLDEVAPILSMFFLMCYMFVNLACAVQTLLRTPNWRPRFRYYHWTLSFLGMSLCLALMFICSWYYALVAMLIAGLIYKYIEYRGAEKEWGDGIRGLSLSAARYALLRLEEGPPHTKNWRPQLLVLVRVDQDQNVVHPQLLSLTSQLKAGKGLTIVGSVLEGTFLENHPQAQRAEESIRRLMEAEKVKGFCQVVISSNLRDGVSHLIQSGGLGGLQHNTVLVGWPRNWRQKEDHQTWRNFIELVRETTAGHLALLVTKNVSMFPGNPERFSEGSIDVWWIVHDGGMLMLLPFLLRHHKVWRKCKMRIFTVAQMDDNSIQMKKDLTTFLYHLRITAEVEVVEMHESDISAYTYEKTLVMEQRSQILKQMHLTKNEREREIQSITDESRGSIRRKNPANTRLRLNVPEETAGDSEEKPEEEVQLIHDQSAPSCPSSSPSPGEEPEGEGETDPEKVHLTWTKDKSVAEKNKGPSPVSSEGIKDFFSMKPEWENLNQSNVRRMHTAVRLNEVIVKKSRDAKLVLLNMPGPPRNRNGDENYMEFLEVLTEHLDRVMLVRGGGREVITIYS
Numbers without * were called inactive; nt = no result shown. The list is not random: actives were taken first. Their share in the collection is about 5.5%.

SMILES	WT yeast gro inh	BB579 growth dn	Yeast life ext	RAM network inh	KCC2 mod
O=[N+]([O-])c1ccccc1S(=O)(=O)n1nnc2ccccc21	8.4	1.6	0.8	0.6	-0.0289
CCCc1cc(=O)[nH]c(SCC(=O)Nc2ccc([N+](=O)[O-])cc2C#N)n1	nt	nt	nt	nt	-0.0104
Cc1cccc(NC(=O)c2cc3n(n2)C(C(F)(F)F)CC(c2ccc4c(c2)OCO4)N3)c1 (configuration not stated)	67.3*	-48.2	-7.1	3.4	-0.301
C=CCN1C(=O)C(C)(C)N(C(C)=O)c2ccccc21	-4.7	-30.8	28.3*	2.3	0.0091
O=C(c1ccncc1)N1CCN(c2ccc(F)cc2)CC1	-2.9	0.0	-14.2	1.3	-0.396
N#C/C(=N\O)c1nc2ccccc2s1	7.8	nt	nt	0.8	-0.225
O=C(Nc1ccccc1C(=O)N/N=C/c1ccco1)c1ccccc1	19.4	-0.7	-2.5	0.9	7.84*
O=C(Nc1ccc(Cl)cc1)OCc1cc(-c2ccccc2Cl)on1	13.8	-45.2	-10.8	7.2	-0.337
N#Cc1c(N)nc2c3c(sc(=N)c2c1N)NC(=O)CC3c1c(F)cccc1Cl (configuration not stated)	20.5	-20.9	-13.1	8.8*	1.67
CCc1ccc(/C=C/C(=O)C2C(=O)c3ccccc3C2=O)cc1	7.4	-8.7	28.2	9.1*	19.4*
Cc1ccc(C(=O)c2coc3cc([N+](=O)[O-])c(O)c([N+](=O)[O-])c23)cc1	-27.1	-15.2	0.6	6.3	-2.07
C=CCn1c(SCC(=O)c2ccc(Cl)cc2)nnc1-c1ccc2c(c1)OCO2	-5.2	-64.6	10.2	4.4	-1.88
Cc1ccc(Cn2c(=O)c3ccccc3n3nc(C)cc23)cc1	9.4	nt	nt	4.3	-0.259
O=C(NNC(=O)C(c1ccccc1)c1ccccc1)c1ccccn1	-20.9	-29.0	28.6*	-0.4	2.16
COc1ccccc1Nc1nc(N)nc(-c2oc3ccccc3c2C)n1	-1.5	-55.6	-0.2	9.8*	nt
Cc1c(C(=O)N/N=C/c2ccc(Cl)cc2)[nH]c2ccc(Cl)cc12	74.8	-50.7	3.5	8.5*	2.52
O=C(COC(=O)CNS(=O)(=O)c1c(Cl)cccc1Cl)Nc1ccccc1Sc1ccccc1	9.2	-40.7	7.0	7.9	-1.23
C1CCC(OCCN2CCN(CCOC3CCCCC3)CC2)CC1	2.7	-22.5	0.5	0.6	-0.833
CC(=O)Nc1ccc(S(=O)(=O)Nc2nc3ccccc3nc2Nc2cccc(O)c2)cc1	nt	nt	nt	nt	0.0193
O=C(Nc1ccccc1F)Nc1ccccc1F	4.9	nt	nt	4.2	-0.779
Cc1cc(-c2cc(C(=O)NCc3ccccc3)on2)nc(S(C)(=O)=O)n1	nt	nt	nt	nt	0.289
COc1ccc(C(=O)OCC(=O)N2CCCC2=O)c(OC)c1	1.4	nt	nt	1.5	-0.116
Cc1ccc(CNC(=O)Cc2csc(Nc3nc(=S)[nH]c4ccccc34)n2)cc1	-23.8	-16.3	-31.6	3.7	9.73*
COc1ccc(N2CCN(c3oc(COc4ccc(Cl)cc4Cl)nc3C#N)CC2)cc1	-15.9	-13.2	-6.5	3.5	nt
O=C(Nc1ccc(-c2nc3ccccc3[nH]2)cc1)c1ccc(N2C(=O)CCC2=O)cc1	-2.1	3.8	-1.8	9.1*	-1.2
SMILES	WT yeast gro inh	BB579 growth dn	Yeast life ext	RAM network inh	KCC2 mod
COc1ccc(CCNC(=O)CSc2nc3ccccc3o2)cc1	11.3	-14.4	-4.0	0.1	0.487
COc1ccccc1OCCCOc1c(C)cc(C)cc1Br	6.9	-38.4	-6.1	1.0	0.149
Cc1ccc(-n2cc(CNCCc3cscn3)c(-c3ccc(F)cc3)n2)cc1	68.6*	nt	nt	-0.2	0.123
COc1ccc(-n2nc(C#N)c(Cl)cc2=O)cc1	67.2*	nt	nt	-1.4	-1.38
Cc1ccc(NC(=O)CCn2nc([N+](=O)[O-])cc2C)nc1	10.9	-11.8	27.1*	-0.3	1.1
CCCSc1nc(C)c(-c2csc(C(C#N)=C3CCCC3)n2)cc1C#N	2.8	-31.8	-21.1	8.9*	0.542
O=C(NC(=S)Nc1ccc(NC(=O)c2ccco2)cc1)c1ccccc1	3.9	-14.4	-0.1	2.4	-1.1
COc1ccc(/C=C/C(=O)Nc2cccc(S(=O)(=O)N3CCCC3)c2)cc1OC	5.7	nt	nt	8.5*	-0.642
Cc1ccc(-c2ccc(C(=O)Nc3ccccc3)o2)c2ccccc12	27.5	1.4	-0.2	5.2	0.515
COc1ccccc1NC(=O)N1CCCC1C(=O)NC12CC3CC(CC(C3)C1)C2 (configuration not stated)	5.5	5.8	-8.2	3.3	0.582
CCCCc1c(CCC)c(=N)c2ccccc2n1C	-8.0	6.3	-5.2	1.7	-0.113
Cc1nn(Cc2ccc(C(=O)Nc3ccc(Br)c4cccnc34)o2)c(C)c1Br	nt	nt	nt	nt	0.357
CNC(=S)Nc1ccc(C23CC4CC(CC(C4)C2)C3)cc1	68.0*	-7.4	-4.5	0.6	-0.223
COc1ccc(NC(=O)COC(=O)c2c3c(nc4ccccc24)CCCC3)cc1Cl	63.3*	-63.0	-9.6	1.2	0.0886
Cc1ccc(/C=C(\C#N)C(=O)Nc2ccccn2)o1	13.5	nt	nt	-1.7	-0.976
CCCn1c(NC(=O)c2ccco2)nc2ccccc21	4.1	-18.6	-7.6	-0.2	-0.604
Cc1ccc(-n2nnnc2SCc2nnc(-c3ccccc3Br)o2)c(C)c1	26.7	-28.2	-6.2	11.3*	-1.18
COCCn1c(SCC(=O)Nc2ccc(Cl)c(S(=O)(=O)N(C)C)c2)nc2ccccc21	15.2	9.1	-5.7	2.3	0.288
O=C(Cc1ccccc1)NCC(=O)OCC(=O)c1ccccc1Cl	0.2	nt	nt	0.8	0.0144
CC(=O)/C(=C/c1ccc(N(C)C)cc1)C(=O)c1ccccc1	6.1	-51.3	3.4	5.7	0.692
NC(=O)CSc1nc2ccccc2c(=O)n1Cc1ccco1	-11.4	-11.9	nt	1.9	-0.289
O=C(Nc1ccccc1Cc1ccccc1)c1ccccc1NS(=O)(=O)c1ccc(Cl)s1	76.0*	-40.9	15.2	6.7	-3.54*
COc1ccccc1NS(=O)(=O)c1ccc(N/N=C/c2c(C)nn(-c3ccccc3)c2N2CCCC2)c([N+](=O)[O-])c1	18.2	-45.3	1.8	9.6*	-0.911
CCCn1c(CN(C)Cc2ccccc2)nc2c1c(=O)n(C)c(=O)n2C	-4.1	-23.8	nt	-0.5	0.758
Cc1cc(O)c(/C=N/Nc2ccccc2Cl)c(=O)o1	12.6	97.9*	-31.9	0.0	0.0463
COC(=O)c1ccc(Cl)c(-c2ccc(/C=N/NC(=O)Nc3ccccc3)o2)c1	7.9	-65.6	-13.3	9.0*	-0.29
O=C(NC(=S)Nc1ccccc1)c1csnn1	10.5	-10.7	-7.9	-0.9	43.4*
CN(C)c1cc[n+](CC(=O)c2ccc(-c3ccccc3)cc2)cc1	72.9*	nt	nt	3.3	-1.92
Cn1nc(-c2ccccn2)nc2c(=O)n(C)c(=O)nc1-2	nt	nt	nt	nt	0.26
CCOC(=O)c1cnc(-c2ccccc2)nc1Oc1cccc(Cl)c1	-12.1	-34.6	-3.1	8.9*	nt
